# ChEMBL document CHEMBL1145545, “Discovery of a novel A2B adenosine receptor antagonist as a clinical candidate for chronic inflammatory airway diseases” (J Med Chem, 2008)
# Legend:
# Homo sapiens [1] = species: Homo sapiens; experiment: Selectivity for human recombinant adenosine A2B receptor over human recombinant adenosine A3 receptor
# [2] = Cmax in Sprague-Dawley rat at 2 mg/kg, po; assay type: ADME, organism-based; design: dose 2 mg/kg, route oral; conditions: in vivo
# [3] = biological target: T1, Adenosine receptor A2b (Mus musculus) (UniProt Q60614); experiment: Antagonist activity at mouse adenosine A2B receptor expressed in NIH3T3 cells assessed as inhibition of NECA-induced cAMP accumulation; assay type: functional, cell-based
# T1 sequence (whole entry): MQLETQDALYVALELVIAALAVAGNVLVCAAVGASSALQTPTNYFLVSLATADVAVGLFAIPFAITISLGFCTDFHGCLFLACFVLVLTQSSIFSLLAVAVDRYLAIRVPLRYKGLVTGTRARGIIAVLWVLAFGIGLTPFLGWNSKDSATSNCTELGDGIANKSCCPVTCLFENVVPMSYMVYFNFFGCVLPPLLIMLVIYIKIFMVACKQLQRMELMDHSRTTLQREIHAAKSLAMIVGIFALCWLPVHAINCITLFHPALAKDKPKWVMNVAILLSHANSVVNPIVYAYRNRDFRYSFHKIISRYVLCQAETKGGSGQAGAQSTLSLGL
# How it was run: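 Mouse NIH/3T3 cells stimulated with NECA (1 nM to 100 µM) without or with increasing antagonist concentrations; cAMP accumulation measured. KB obtained by Schild analysis; mean ± SEM of three experiments in duplicate.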
# Homo sapiens [4] = species: Homo sapiens; experiment: Selectivity for human recombinant adenosine A2B receptor over human recombinant adenosine A2A receptor
# Homo sapiens [5] = species: Homo sapiens; experiment: Selectivity for human recombinant adenosine A2B receptor over human recombinant adenosine A1 receptor
# Adenosine receptor A2b = biological target: T2, Adenosine receptor A2b (Homo sapiens, UniProt P29275); experiment: Displacement of [3H]ZM-241385 from human recombinant adenosine A2B receptor expressed in HEK293 cells; assay type: cell-based
# T2 sequence (P29275 whole entry): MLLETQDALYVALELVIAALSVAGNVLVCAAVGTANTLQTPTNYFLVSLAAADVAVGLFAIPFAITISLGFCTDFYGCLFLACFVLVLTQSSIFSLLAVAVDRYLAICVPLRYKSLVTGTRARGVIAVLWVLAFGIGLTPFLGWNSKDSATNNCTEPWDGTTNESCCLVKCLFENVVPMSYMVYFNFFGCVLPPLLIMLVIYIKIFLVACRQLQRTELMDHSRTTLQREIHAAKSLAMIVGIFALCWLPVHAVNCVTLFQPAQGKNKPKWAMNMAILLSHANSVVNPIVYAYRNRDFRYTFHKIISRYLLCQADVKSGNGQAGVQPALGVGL
# How it was run: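 Membranes from HEK293 cells stably expressing human A2B receptor; competition with 10 nM radioligand, 50 µg membrane protein, in 50 mM Tris/1 mM EDTA with 1 U/mL adenosine deaminase, 25 °C for 90 min with gentle agitation; filtration, four ice-cold Tris/MgCl2 washes. Nonspecific binding defined with 10 µM unlabelled ligand; Ki calculated.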
# Adenosine receptor A3 = biological target: T3, Adenosine receptor A3 (Homo sapiens, UniProt P0DMS8); experiment: Displacement of [125I]ABMECA from human recombinant adenosine A3 receptor expressed in CHO cells; assay type: cell-based
# T3 sequence (P0DMS8 whole entry): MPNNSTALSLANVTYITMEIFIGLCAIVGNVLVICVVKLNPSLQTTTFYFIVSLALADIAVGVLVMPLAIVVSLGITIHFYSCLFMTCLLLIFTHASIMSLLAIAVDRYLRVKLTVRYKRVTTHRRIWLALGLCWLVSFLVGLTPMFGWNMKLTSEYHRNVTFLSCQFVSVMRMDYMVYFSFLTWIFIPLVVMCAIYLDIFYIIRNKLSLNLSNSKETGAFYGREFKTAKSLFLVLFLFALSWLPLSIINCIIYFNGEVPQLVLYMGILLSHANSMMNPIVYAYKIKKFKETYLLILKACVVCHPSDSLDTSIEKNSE
# How it was run: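 Human A3 receptor stably expressed in CHO cells; membranes incubated with 0.1 nM 125I-AB-MECA and test compound in 50 mM Tris, 1 mM EDTA, 10 mM MgCl2 plus 1 U/mL adenosine deaminase, 25 °C, 90 min; filtration, four ice-cold washes. Nonspecific binding defined with 1 µM IB-MECA; Ki determined.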
# Adenosine receptor A1 = biological target: T4, Adenosine receptor A1 (Homo sapiens, UniProt P30542); experiment: Displacement of [3H]CPX from human recombinant adenosine A1 receptor expressed in CHO cells; assay type: cell-based
# T4 sequence (P30542 whole entry): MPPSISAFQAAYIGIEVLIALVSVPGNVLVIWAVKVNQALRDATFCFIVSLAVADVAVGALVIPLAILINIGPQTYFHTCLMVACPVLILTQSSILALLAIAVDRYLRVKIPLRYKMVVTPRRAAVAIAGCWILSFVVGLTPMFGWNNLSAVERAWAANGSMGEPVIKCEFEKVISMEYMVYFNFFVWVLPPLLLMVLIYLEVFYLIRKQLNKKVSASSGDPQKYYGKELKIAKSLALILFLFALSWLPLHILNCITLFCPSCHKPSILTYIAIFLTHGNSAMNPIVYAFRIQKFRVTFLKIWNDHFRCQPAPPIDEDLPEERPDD
# How it was run: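 CHO cell membranes stably expressing human A1 receptor; 0.5 nM [3H]CPX competed with test compound in 50 mM Tris/1 mM EDTA plus 1 U/mL adenosine deaminase, 25 °C, 90 min, gentle agitation; filtration and four ice-cold Tris/MgCl2 washes. Nonspecific binding defined with 1 µM CPX; Ki values derived.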
# [6] = Half life in Sprague-Dawley rat at 2 mg/kg, po; assay type: ADME, organism-based; design: dose 2 mg/kg, route oral; conditions: in vivo
# Adenosine receptor A2a = Adenosine receptor A2a (Homo sapiens, UniProt P29274); experiment: Displacement of [3H]ZM-241385 from human recombinant adenosine A2A receptor expressed in HEK293 cells; assay type: cell-based
# Sequence of Adenosine receptor A2a (P29274 whole entry): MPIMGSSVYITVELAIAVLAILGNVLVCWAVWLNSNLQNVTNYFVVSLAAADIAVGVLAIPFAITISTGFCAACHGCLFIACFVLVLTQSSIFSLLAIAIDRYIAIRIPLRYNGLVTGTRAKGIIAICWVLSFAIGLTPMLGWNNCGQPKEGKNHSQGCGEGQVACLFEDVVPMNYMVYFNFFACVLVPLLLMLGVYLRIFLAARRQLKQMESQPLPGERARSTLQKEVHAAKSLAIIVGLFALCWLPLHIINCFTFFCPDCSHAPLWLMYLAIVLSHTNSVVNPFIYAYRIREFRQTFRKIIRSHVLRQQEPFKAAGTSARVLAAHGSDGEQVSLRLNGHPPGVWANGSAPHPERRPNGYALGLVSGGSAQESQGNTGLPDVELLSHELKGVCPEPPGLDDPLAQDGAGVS
# How it was run: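 Membranes from HEK293 cells stably expressing human A2A receptor; 2 nM radioligand competed in 50 mM Tris/1 mM EDTA with 1 U/mL adenosine deaminase for 90 min at 25 °C with agitation; filtration, four ice-cold Tris/MgCl2 washes. Nonspecific binding defined with 1 µM unlabelled ligand; Ki computed.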
SMILES,Ratio Ki (Homo sapiens [1]),Cmax [2],Kb [3],Ratio Ki (Homo sapiens [4]),Ratio Ki (Homo sapiens [5]),Ki (Adenosine receptor A2b),Ki (Adenosine receptor A3),Ki (Adenosine receptor A1),half-life [6],Ki (Adenosine receptor A2a)
CCCn1c(=O)c2[nH]c(-c3cnn(Cc4cccc(C(F)(F)F)c4)c3)nc2n(CC)c1=O [GS 6201],48,1.11 µg/mL,0.002 µM,149,88,0.022 µM,1.07 µM,1.94 µM,4.25 h,3.28 µM
CCn1c(=O)n(CC(C)C)c(=O)c2[nH]c(-c3cnn(Cc4ccc(C(F)(F)F)nc4)c3)nc21,17,,,270,180,0.02 µM,0.35 µM,3.59 µM,,5.41 µM
CCn1c(=O)c2[nH]c(-c3cnn(Cc4cccc(C(F)(F)F)c4)c3)nc2n(C)c1=O,43,,,39,45,0.006 µM,0.262 µM,0.274 µM,,0.234 µM
Cn1c(=O)n(CC2CC2)c(=O)c2[nH]c(-c3cnn(Cc4cccc(F)c4)c3)nc21,5,,,10,26,0.007 µM,0.035 µM,0.185 µM,,0.073 µM
CCCn1c(=O)c2[nH]c(-c3cnn(Cc4cccc(F)c4)c3)nc2n(CC)c1=O,27,,,71,34,0.035 µM,0.95 µM,1.2 µM,,2.5 µM
CC(C)Cn1c(=O)c2[nH]c(-c3cnn(Cc4ccccc4)c3)nc2n(C)c1=O,9,,,19,16,0.021 µM,0.204 µM,0.347 µM,,0.408 µM
CCn1c(=O)n(CC2CC2)c(=O)c2[nH]c(-c3cnn(Cc4ccc(C(F)(F)F)nc4)c3)nc21,25,,,142,80,0.016 µM,0.4 µM,1.28 µM,,2.28 µM
CCn1c(=O)c2[nH]c(-c3cnn(Cc4cccc(F)c4)c3)nc2n(C)c1=O,47,,,38,58,0.006 µM,0.282 µM,0.35 µM,,0.231 µM
CCCn1c(=O)c2[nH]c(-c3cnn(Cc4ccc(C(F)(F)F)nc4)c3)nc2n(CC)c1=O,24,0.671 µg/mL,,125,139,0.018 µM,0.44 µM,2.5 µM,9.7 h,2.25 µM
CCn1c(=O)c2[nH]c(-c3cnn(Cc4ccccc4)c3)nc2n(C)c1=O,46,,,36,130,0.002 µM,0.092 µM,0.26 µM,,0.073 µM
CCCn1c(=O)c2[nH]c(-c3cnn(Cc4ccc(C)nc4)c3)nc2n(CC)c1=O,6,,,15,33,0.045 µM,0.29 µM,1.52 µM,,0.67 µM
Cn1c(=O)n(CC2CC2)c(=O)c2[nH]c(-c3cnn(Cc4cccc(C(F)(F)F)c4)c3)nc21,7,,,15,8,0.021 µM,0.16 µM,0.167 µM,,0.312 µM
CCCCn1c(=O)c2[nH]c(-c3cnn(Cc4cccc(C(F)(F)F)c4)c3)nc2n(C)c1=O,41,,,43,38,0.011 µM,0.453 µM,0.427 µM,,0.481 µM
CCCn1c(=O)c2[nH]c(-c3cnn(Cc4cc(-c5ccc(C(F)(F)F)cc5)on4)c3)nc2n(CC)c1=O,152,,,94,87,0.025 µM,3.81 µM,2.19 µM,,2.37 µM
Cn1c(=O)n(CC2CC2)c(=O)c2[nH]c(-c3cnn(Cc4ccccc4)c3)nc21,8,,,13,14,0.011 µM,0.091 µM,0.154 µM,,0.149 µM
CCCn1c(=O)c2[nH]c(-c3cnn(Cc4cccc(C(F)(F)F)c4)c3)nc2n(C)c1=O,29,,,32,31,0.014 µM,0.408 µM,0.441 µM,,0.45 µM
